The record followed here is ChEMBL document CHEMBL1221279, “Synthesis, biological evaluation, and structure-activity relationship study of novel cytotoxic aza-caffeic acid derivatives” (Bioorg Med Chem, 2010).

Holding throughout (assay type): functional, cell-based
One assay has as its system K562. In words: Cytotoxicity against human K562 cells after 72 hrs by MTT assay. Conditions: K562, 72 h. A digest of the protocol: (§1)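 Cells grown in MEM with 10% fetal calf serum, penicillin and streptomycin at 37 °C, 5% CO2. Exponentially growing cells seeded in quadruplicate at 5 × 10³ per well and left 24 h before compounds (DMSO stocks) were added. After 72 h exposure, MTT added for 4 h at 37 °C, formazan dissolved in DMSO, read at 570 nm. IC50 read graphically from dose–response curves.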

The next assay deals with CNE. In words: Cytotoxicity against human CNE cells after 72 hrs by MTT assay. The method in brief: as §1
The next assay relates to PC-3. In words: Cytotoxicity against human PC3 cells after 72 hrs by MTT assay. Conditions: PC-3, 72 h. The method in brief:
as §1

Assay [1] is described as follows: Cytotoxicity against human ECA109 cells after 72 hrs by MTT assay. Conditions: ECa-109, 72 h. A digest of the protocol:
as §1

A short description of assay [2]: Cytotoxicity against human LS 174T cells after 72 hrs by MTT assay. Particulars: LS174T. A digest of the protocol:
as §1

A short description of assay [3]: Cytotoxicity against human Bel7404 cells after 72 hrs by MTT assay. Particulars: BEL-7404, 72 h. A digest of the protocol: as §1
The test system of the next assay is HL-60. Put plainly: Cytotoxicity against human HL60 cells after 72 hrs by MTT assay. Conditions: HL-60, 72 h. The method in brief:
as §1

A further assay deals with HeLa. In words: Cytotoxicity against human HeLa cells after 72 hrs by MTT assay. A digest of the protocol:
as §1

In another assay the test system is KB. In words: Cytotoxicity against human KB cells after 72 hrs by MTT assay. A digest of the protocol: as §1
In the next assay the test system is BGC-823. Put plainly: Cytotoxicity against human BGC823 cells after 72 hrs by MTT assay. Particulars: BGC-823, 72 h. A digest of the protocol: as §1
The nature of assay [4]: Cytotoxicity against human HO8910 cells after 72 hrs by MTT assay. Conditions: HO-8910, 72 h. The method in brief: as §1
The next assay concerns A549. Put plainly: Cytotoxicity against human A549 cells after 72 hrs by MTT assay. Particulars: A549, 72 h. A digest of the protocol: as §1

For the compound `O=C(COC(=O)/C=C/c1ccc(O)c(O)c1)Nc1ccccc1`, the IC50 is over 200 µM in the assay with K562; over 200 µM in the assay with CNE; over 200 µM with PC-3; over 200 µM in [1]; 117 µM in [2]; over 200 µM in assay [3]. Besides, the results for the IC50 in the assay on HL-60 and in the assay with HeLa were 30.3 µM and over 200 µM, respectively.
`COc1ccc(/C=C/C(=O)N2CCN(Cc3ccc(Cl)c(Cl)c3)CC2)cc1OC`: the IC50 is 70.8 µM with K562; 69.2 µM in the assay on KB; over 200 µM in the assay with CNE; over 200 µM with PC-3; over 200 µM in assay [1]; over 200 µM in assay [2]. The IC50 is 85.7 µM in [3]; 140 µM in the assay with HL-60; over 200 µM in the assay on BGC-823; 76.6 µM in the assay with HeLa; 121 µM in [4]; over 200 µM in the assay with A549.
On to `O=C(/C=C/c1ccccc1)NNC(=O)c1ccccc1O`, for which the IC50 with K562 turned out to be 0.9 µM; in the assay on KB, 20.1 µM; in the assay with CNE it was 43.7 µM; with PC-3, 40.9 µM; in assay [1] it was 41.4 µM; in assay [2], 20.1 µM. For the same compound, the IC50 in assay [3] came out at 21.2 µM; in the assay on HL-60, 39.3 µM; with BGC-823, 46 µM; in the assay on HeLa, 73.1 µM; in assay [4], 190 µM; with A549, 72.6 µM.
In the case of `COCOc1cc(/C=C/C(=O)OCC(=O)Nc2ccc(Cl)cc2)ccc1OCc1ccccc1`, the IC50 (in the assay with K562; in the assay with CNE; in the assay with PC-3; in [1]; in [2]; in assay [3]) was over 200 µM in each case. In addition, the IC50 in the assay with HL-60 and in the assay with HeLa was over 200 µM each time.
As to `CCCCCNC(=O)COC(=O)/C=C/c1ccc(O)c(O)c1`, the IC50 in the assay on K562 is 121 µM; in the assay on CNE, 170 µM; in the assay on PC-3 it was 155 µM; in assay [1], 131 µM; in assay [2], 69.4 µM; in assay [3] it was over 200 µM. For the same compound, the IC50 was 97.4 µM in the assay on HL-60 and 187 µM in the assay on HeLa.
`CCOc1ccc(COc2c(OC)cc(/C=C/C(=O)NCCN3CCOCC3)cc2OC)cc1`: the IC50 (in the assay on K562; with KB; in the assay on CNE; with PC-3; in [1]; in assay [2]) was over 200 µM in each case. The IC50 (in [3]; in the assay on HL-60; in the assay with BGC-823; in the assay on HeLa; in assay [4]; with A549) was over 200 µM in each case.
As to `COCOc1cc(/C=C/C(=O)OCC(=O)Nc2nccs2)ccc1OCc1ccccc1`, the IC50 in the assay with K562 was over 200 µM; with CNE it was over 200 µM; in the assay on PC-3, over 200 µM; in [1], over 200 µM; in [2], over 200 µM; in assay [3] it was 130 µM. For the same compound, the IC50 with HL-60 and in the assay with HeLa was over 200 µM throughout.
For the compound `COc1ccc(NC(=O)COC(=O)/C=C/c2ccc(OCc3ccccc3)c(O)c2)cc1`, the IC50 was 56.1 µM in the assay with K562; over 200 µM with CNE; over 200 µM in the assay on PC-3; over 200 µM in [1]; over 200 µM in [2]; over 200 µM in [3]. In addition, the IC50 with HL-60 and in the assay with HeLa was over 200 µM each time.
Regarding `COc1ccc(/C=C/C(=O)OCC(=O)NCc2ccco2)cc1OC`, the IC50 with K562 is 0.8 µM; with CNE it was over 200 µM; in the assay with PC-3, over 200 µM; in [1] it was over 200 µM; in [2], over 200 µM; in assay [3], over 200 µM. Also, the IC50 with HL-60 is 92.5 µM; in the assay on HeLa, over 200 µM.
Turning to `CCOc1ccc(COc2c(OC)cc(/C=C/C(=O)OCC(=O)Nc3ccc(Cl)cc3)cc2OC)cc1`, the IC50 (in the assay on K562; with CNE; in the assay with PC-3; in [1]; in assay [2]; in [3]) was over 200 µM throughout. The IC50 in the assay with HL-60 and in the assay with HeLa was over 200 µM in each case.
Consider `COc1ccc(NC(=O)COC(=O)/C=C/c2ccc(O)c(O)c2)cc1`, for which the IC50 with K562 is 79.1 µM; in the assay on CNE, over 200 µM; with PC-3, 172 µM; in assay [1] it was 190 µM; in [2], 124 µM; in assay [3], over 200 µM. In addition, the IC50 is 72.1 µM in the assay with HL-60 and over 200 µM in the assay with HeLa.
With `COCOc1cc(/C=C/C(=O)OCC(=O)Nc2ccc(OC)cc2)ccc1OCc1ccccc1`, the IC50 was over 200 µM with K562; over 200 µM with CNE; over 200 µM in the assay with PC-3; over 200 µM in assay [1]; over 200 µM in [2]; 133 µM in [3]. The IC50 with HL-60 was over 200 µM; in the assay on HeLa, 155 µM.
Turning to `O=C(COC(=O)/C=C/c1ccc(O)c(O)c1)NN1CCOCC1`, the IC50 in the assay with K562 is 56.8 µM; with CNE, over 200 µM; in the assay on PC-3, over 200 µM; in assay [1], over 200 µM; in [2] it was over 200 µM; in assay [3], over 200 µM. The IC50 in the assay with HL-60 and with HeLa was over 200 µM each time.
Turning to `COc1ccc(NC(=O)COC(=O)/C=C/c2cc(OC)c(OCc3ccc(Cl)c(Cl)c3)c(OC)c2)cc1`, the IC50 was over 200 µM with K562; over 200 µM in the assay on CNE; over 200 µM with PC-3; over 200 µM in [1]; over 200 µM in [2]; 97.8 µM in [3]. Also, the IC50 in the assay with HL-60 and in the assay on HeLa was over 200 µM in each case.
`COc1ccc(/C=C/C(=O)OCC(=O)Nc2ccccc2)cc1OC`: the IC50 (in the assay with K562; with CNE; with PC-3; in [1]; in assay [2]; in [3]) was over 200 µM in each case. Moreover, the figures for the IC50 with HL-60 and in the assay on HeLa were 46.4 µM and 193 µM, respectively.
In the case of `COCOc1cc(/C=C/C(=O)OCC(=O)NN2CCOCC2)ccc1OCc1ccccc1`, the IC50 was 32.4 µM with K562; over 200 µM in the assay on CNE; over 200 µM with PC-3; 143 µM in [1]; over 200 µM in assay [2]; over 200 µM in [3]. In addition, the figures for the IC50 with HL-60 and in the assay with HeLa were 50.4 µM and over 200 µM, respectively.
Regarding `COCOc1cc(/C=C/C(=O)OCC(=O)NCc2ccco2)ccc1OCc1ccccc1`, the 50% inhibitory concentration (IC50) in the assay on K562 was 0.3 µM; in the assay with CNE, over 200 µM; in the assay with PC-3, over 200 µM; in assay [1] it was over 200 µM; in [2], over 200 µM; in assay [3], over 200 µM. For the same compound, the IC50 with HL-60 was 82.2 µM; with HeLa it was over 200 µM.
`COc1ccc(NC(=O)COC(=O)/C=C/c2cc(OC)c(OCc3ccccc3)c(OC)c2)cc1`: the IC50 (with K562; with CNE; with PC-3; in [1]; in assay [2]; in assay [3]) was over 200 µM throughout. Further, the IC50 with HL-60 and with HeLa was over 200 µM throughout.
`CCOc1ccc(COc2c(OC)cc(/C=C/C(=O)OCC(=O)Nc3ccccc3)cc2OC)cc1`: the IC50 (in the assay on K562; in the assay with CNE; with PC-3; in [1]; in assay [2]; in assay [3]) was over 200 µM each time. The IC50 with HL-60 and in the assay with HeLa was over 200 µM in each case.
Take `O=C(COC(=O)/C=C/c1ccc(O)c(O)c1)Nc1ccc(Cl)cc1`: the IC50 in the assay on K562 was 99.4 µM; in the assay with CNE it was 89.6 µM; in the assay with PC-3 it was 160 µM; in assay [1], 175 µM; in assay [2], 108 µM; in assay [3], over 200 µM. The IC50 amounted to 8.1 µM with HL-60 and 195 µM in the assay with HeLa.
Turning to `COc1cc(/C=C/C(=O)OCC(=O)Nc2ccc(Cl)cc2)cc(OC)c1OCc1ccc(Cl)c(Cl)c1`, the IC50 with K562 is over 200 µM; in the assay with CNE, over 200 µM; in the assay on PC-3, over 200 µM; in assay [1], over 200 µM; in [2] it was 72.4 µM; in [3] it was over 200 µM. The IC50 is 73.9 µM with HL-60 and over 200 µM in the assay on HeLa.
For `Cc1ccc(NC(=O)COC(=O)/C=C/c2ccc(O)c(O)c2)cc1`, the IC50 in the assay with K562 was over 200 µM; in the assay with CNE it was over 200 µM; in the assay with PC-3, over 200 µM; in assay [1], over 200 µM; in [2], 145 µM; in [3], over 200 µM. Further, the IC50 in the assay with HL-60 is 92.6 µM; in the assay with HeLa it was over 200 µM.
For the compound `COc1ccc(/C=C/C(=O)OCC(=O)Nc2ccc(Cl)cc2)cc1OC`, the IC50 in the assay on K562 is 60.2 µM; in the assay on CNE it was over 200 µM; with PC-3, over 200 µM; in [1], 81.9 µM; in assay [2], over 200 µM; in assay [3], 120 µM. For the same compound, the IC50 with HL-60 came out at 31.9 µM; in the assay on HeLa, 45.4 µM.
